Assay outcomes as filed in PubChem BioAssay.
Compounds with a hit are over-represented: about 1.7% of the library has one in this group of screens.
PABP FP inh – PABP poly(A) RNA binding inhibitors, primary screen, biochemical, fluorescence polarization, uHTS. inhibition, % at 35 µM. hit rate 1% among 290,000. AID 2014, 2009;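 also: calls also rest on retests at 20 µM and on dose response follow-up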
Target sequence (P11940 whole entry, looked up): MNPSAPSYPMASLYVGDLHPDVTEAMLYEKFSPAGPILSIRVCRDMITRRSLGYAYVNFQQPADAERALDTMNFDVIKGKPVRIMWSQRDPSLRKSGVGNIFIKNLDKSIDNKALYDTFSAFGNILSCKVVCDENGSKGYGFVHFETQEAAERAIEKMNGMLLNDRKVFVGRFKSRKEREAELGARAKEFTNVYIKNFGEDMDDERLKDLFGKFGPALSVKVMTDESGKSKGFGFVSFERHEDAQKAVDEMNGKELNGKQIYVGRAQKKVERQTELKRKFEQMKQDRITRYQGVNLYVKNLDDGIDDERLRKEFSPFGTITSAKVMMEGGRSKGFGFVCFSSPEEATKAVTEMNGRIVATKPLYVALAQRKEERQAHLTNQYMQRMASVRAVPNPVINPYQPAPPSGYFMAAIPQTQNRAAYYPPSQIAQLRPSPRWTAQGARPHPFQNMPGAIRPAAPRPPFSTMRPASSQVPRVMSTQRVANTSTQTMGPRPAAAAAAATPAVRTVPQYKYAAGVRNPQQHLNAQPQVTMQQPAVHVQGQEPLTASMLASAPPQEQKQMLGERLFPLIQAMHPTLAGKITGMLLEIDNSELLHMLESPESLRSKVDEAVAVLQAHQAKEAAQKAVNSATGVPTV
eIF4H FP inh – human eIF4H binding inhibitors, primary screen, translation initiation inhibitor project, biochemical, uHTS, fluorescence polarization | AID 2012, 2009 | eIF4H fluorescence polarization binding assay | hit rate 0.94% among 290,000 | inhibition, % at 35 µM;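 also: calls also rest on retests at 20 µM and on dose response follow-up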
MT1-MMP act inh – blockers of MT1-MMP proenzyme processing, primary screen, HT1080 RFP-PRO-GFP cells, GFP/RFP fluorescence; Matrix metalloproteinase-14 (Homo sapiens), P50281; GFP/RFP ratio change, % at 20 µM; hit rate 0.061% among 360,000; GFP/RFP ratio fluorescence, overnight; percent of plate control window, DMSO zero;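 active = GFP/RFP ratio change of at least 30% with cell ATP level not reduced by more than half and red fluorescence within 50% of control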
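Assay system: HT1080 RFP-PRO-GFP cells | Dosing: 20 µM single dose, 1% DMSO | Incubation: Cells overnight before dosing, compound overnight, 37 °C, 5% CO2 | Evaluation: GFP/RFP fluorescence ratio | Control set: DMSO-only wells and HT1080 RFP-L50D-GFP cell wells as references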
MLLE-PAM2 inh – inhibitors of PABP1 MLLE–PAM2 peptide binding, primary screen, biochemical, fluorescence polarization, FITC-PAM2, GST-MLLE; inhibition, % at 20 µM; hit rate 0.36% among 360,000; in the data active = inhibition above about 35%, passing the limit was not always enough
SKN-1 inh – suppressors of acrylamide-induced Pgst-4::GFP reporter in worms, primary screen, SKN-1 inhibitor project, whole organism, uHTS, GFP/RFP fluorescence ratio, strain VP596; hit rate 0.49% among 360,000; C. elegans VP596 Pgst-4::GFP/RFP ratio, 24 h; AID 624304, 2012; inhibition, % at 21.8 µM;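 active = interference check ratio from 0.5 to 1.5 plus GFP to RFP signal ratio inhibition reaching or exceeding a fixed threshold, cut at about 30% in these data, passing the limit was not always enough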
Numbers stand for hits; . = inactive; ? = inconclusive; / = not tested or not shown; + = active, no number. Unless noted, no rule for the calls is given here.

SMILES | PABP FP inh | eIF4H FP inh | MT1-MMP act inh | MLLE-PAM2 inh | SKN-1 inh
Clc1ccc(N2CCN(c3cnc4ccccc4n3)CC2)cc1 | . | . | . | . | .
Cc1ccc(CSc2nnc(-c3ccco3)o2)cc1 | . | . | . | . | 82
OC1COC(c2ccccc2)OC1C1OC(c2ccccc2)OCC1O (stereo not given) | / | / | . | . | .
O=C(c1ccc(Br)cc1)c1cc([N+](=O)[O-])ccc1N1CCOCC1 | . | . | . | . | 65
O=C1ON=C(c2ccccc2[N+](=O)[O-])/C1=C/c1cccc([N+](=O)[O-])c1O | / | / | . | . | .
O=C1/C(=C\c2ccco2)SC(=S)N1c1ccccc1 | . | . | . | . | .
Fc1ccc(-c2nc(-c3cnccn3)no2)c(Cl)c1 | . | . | . | . | 38
O=C(NCc1ccccn1)Nc1ccccc1F | . | . | . | . | .
O=C(N/N=C/c1cn(Cc2ccccc2)c2ccccc12)c1cc(O)cc(O)c1 | . | 62 | . | . | .
Cn1c(CNc2ccccc2O)nc2ccccc21 | 69 | 86 | . | . | .
NS(=O)(=O)c1ccc(CNC(=O)c2ccc3c(c2)OCO3)cc1 | / | / | . | . | .
Cn1c(CCC(=O)O)nc2cc(S(=O)(=O)N3CCCCC3)ccc21 | / | / | . | 39.0 | .
Cc1c(C)n(C(=O)CSc2nc3ccccc3[nH]2)c2ccccc12 | 51.8 | 67.7 | . | . | .
O=c1c2ccccc2nc(SCc2nc(-c3ccccc3)no2)n1-c1ccc(F)cc1 | + | 87 | . | . | .
Cc1ccc(Nc2c([N+](=O)[O-])ccc3c2=NC2(CCCCC2)N=3)cc1 | . | . | . | 39.4 | .
On1c2c(c3c4nonc4ccc31)CCCC2 | 59 | 77 | / | / | /
CN1c2cccc3cccc(c23)N(C)C1(C)C | 55 | 73 | . | . | .
N=c1c(C(=O)NCCc2ccccc2)cc2c(=O)n3ccccc3nc2n1Cc1ccco1 | . | 92.8 | . | . | .
O=C(Nc1ccccc1-c1ccccc1)c1ccccc1 | . | . | . | . | .
Cc1cc(C)cc(NS(=O)(=O)c2ccc(NC(=S)NC(=O)c3cccs3)cc2)c1 | . | . | . | . | .
O=C(CCN1C(=O)/C(=C\c2ccco2)SC1=S)Nc1ccc(C(=O)O)c(O)c1 | / | / | . | . | .
CC(Nc1nc(-c2cccnc2)nc2ccccc12)c1ccc(F)cc1 (stereo not given) | . | . | . | . | .
COc1ccc(N(CC(=O)NCCSCc2ccco2)S(=O)(=O)c2ccccc2)cc1 | . | . | . | . | .
O=C(O)c1ccc2c(c1)NC(=O)C(N1CCCC1)S2 (stereo not given) | . | . | . | 55 | .
Oc1ccc(CN2CCCc3ccccc32)c2cccnc12 | . | . | . | 42 | .
SMILES | PABP FP inh | eIF4H FP inh | MT1-MMP act inh | MLLE-PAM2 inh | SKN-1 inh
COC(=O)[C@@]12C[C@@H](CC(=O)NCc3ccc(OC)c(OC)c3)C(=O)N(Cc3ccccc3)C1=CCC(C)(C)C2 | / | / | . | / | .
CC(C)(C)n1cc(S(=O)(=O)c2ccccc2)[nH]c1=O | 81 | + | . | . | .
CCCCN(C)S(=O)(=O)c1ccc(C(=O)Nc2nnc(C3=COCCO3)o2)cc1 | . | . | . | . | .
Cc1cccc(NC(=S)NC(=O)c2cccs2)n1 | . | . | . | 41 | .
O=c1[nH]c(Nc2ccc(F)cc2)cc2ccccc12 | 70 | . | . | . | .
CC1=NN2C(=N)/C(=C\c3ccc(SCc4ccccc4)o3)C(=O)N=C2S1 | 121.0 | ? | . | . | .
Cc1ccccc1NC(=O)Cc1nc(COC(=O)CCNS(=O)(=O)c2ccccc2)cs1 | / | / | . | . | .
CC(=O)c1cccc(NC(=S)NC(=O)c2ccccc2Br)c1 | . | . | . | 36 | .
O=C(CSc1nc2cc(Cl)ccc2s1)c1cc2ccccc2o1 | 81 | 45 | . | . | .
FC(F)(F)c1cc(Cl)c2nc(-c3ccccc3)cn2c1 | . | . | . | . | 41
CCOC(=O)c1c(NC(=S)Nc2ccc(Cl)cc2)sc(C)c1C | . | . | . | . | .
Cc1ccc(N2C(=O)/C(=C\c3ccco3)SC2=S)cc1 | 28.4 | 77.4 | . | . | .
N#C/C(=C\c1ccc(-c2ccc(C(=O)O)cc2)o1)C(=O)Nc1ccc(F)cc1 | 70 | 87 | . | . | .
COc1ccc(-c2ccc(/C=N/N3C(=O)C4C5C=CC(C6CC56)C4C3=O)o2)c([N+](=O)[O-])c1 (stereo not given) | 9.5 | 64 | . | . | .
CN(Cc1ccccc1Br)C(=O)CN1C(=O)NC2(CCCCCC2)C1=O | / | / | . | . | .
S=C(Nc1cccc(Cl)c1)NC1CCCCC1 | . | . | . | . | .
O=C(O)CCNS(=O)(=O)c1ccc2ccccc2c1 | . | . | . | . | .
CCc1ccc(/C=C2/SC(=S)N(CCCC(=O)Nc3ccccc3C(=O)O)C2=O)cc1 | . | . | . | . | .
COCCN1CCc2[nH]c(=S)[nH]c(=O)c2C1 | . | . | . | . | .
CC(=O)c1ccc(NC(=O)C2CCCNC2=O)cc1 (stereo not given) | . | . | . | 40 | .
C=C(CCO)C1=CCN(S(=O)C(C)(C)C)[C@H]1CCO (stereo not given in full) | / | / | . | . | .
O=C(NNC(=O)c1ccccc1-n1cccc1)c1ccc(Cl)cc1 | . | . | . | . | 37
N#CCCN(CCC#N)S(=O)(=O)c1ccc(C(=O)Nc2nnc(C3=COCCO3)o2)cc1 | 9.6 | 82 | . | . | .
COn1c2c(c3c4nonc4ccc31)CCCC2 | 63 | . | . | . | .
CCn1c(C)c(C(C)=O)c(N2CCN(C(c3ccccc3)c3ccccc3)CC2)nc1=S | . | . | . | . | .
SMILES | PABP FP inh | eIF4H FP inh | MT1-MMP act inh | MLLE-PAM2 inh | SKN-1 inh
COc1ccc(NC(=O)C2CCCNC2=O)cc1 (stereo not given) | . | . | . | . | .
Cc1cc(NS(=O)(=O)c2ccc(NC(=O)c3cc(-c4cccnc4)nc4ccc(Cl)cc34)cc2)no1 | . | . | . | . | 37.0
O=c1cc(CN2CCc3ccccc32)nc2sccn12 | . | . | . | . | .
C(=C\c1ccco1)/C1=NN(c2ccccc2)C(c2ccco2)C1 (stereo not given) | . | 71 | . | . | .
CC(C)CN(C(=O)COC(=O)c1cc2c(s1)CCC2)C1CCS(=O)(=O)C1 (stereo not given) | 22 | 86 | . | . | .
CCN(CC)C(=O)c1cccc(NC(=O)CC23CC4CC(CC(C4)C2)C3)c1 | . | . | . | . | .
